Laboratory results from ChEMBL document CHEMBL6092204, “Synthesis of pyridyl pyrimidine hedgehog signaling pathway inhibitors and their antitumor activity in human pancreatic cancer” (Eur J Med Chem, 2024).
The source made the active and inactive calls. No cut-off for these calls is given here.

How the values were obtained:
[1] = Toxicity in BALB/c nude mouse xenografted with human BxPC-3 cells assessed as necrosis in lung at 5 to 15 mg/kg, ip qd for 21 days by H and E staining based analysis; settings: in vivo, 504 h
PANC-1 [2] = experiment: Antiproliferative activity against human PANC-1 cells assessed as inhibition of cell viability incubated for 48 hrs by MTT assay; assay type: functional, cell-based; settings: PANC-1, 48 h
Procedure, shortened: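 Cells in log phase were seeded at 8,000-10,000/well and allowed to adhere overnight at 37 °C, 5% CO2. Compound from DMSO stock, diluted in medium, was applied for 48 h; controls got drug-free medium, blanks held medium only. MTT (5 mg/mL stock) 4 h, formazan dissolved in DMSO, A490 read. Viability was blank-corrected against untreated cells; IC50 came from a fitted curve; three separate experiments.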

PANC-1 [3] = experiment: Induction of apoptosis in human PANC-1 cells assessed as viable cells at 10 uM incubated for 48 hrs by Annexin V-FITC/PI staining based flow cytometry (reference value: 93.2 %); assay type: functional; settings: read-out: Activity
PANC-1 [4] = experiment: Induction of apoptosis in human PANC-1 cells assessed as early apoptotic cells at 10 uM incubated for 48 hrs by Annexin V-FITC/PI staining based flow cytometry (reference value: 1.88 %); assay type: functional
PANC-1 [5] = experiment: Induction of cell cycle arrest in human PANC-1 cells assessed as accumulation at G1 phase at 5 uM incubated for 48 hrs by PI/RNase staining based flow cytometry (reference value: 82.0 %); assay type: functional
BXPC-3 [6] = experiment: Induction of cell cycle arrest in human BXPC-3 cells assessed as accumulation at G1 phase at 10 uM incubated for 48 hrs by PI/RNase staining based flow cytometry (reference value: 84.2 %); assay type: functional
PANC-1 [7] = experiment: Induction of apoptosis in human PANC-1 cells assessed as necrotic cells at 10 uM incubated for 48 hrs by Annexin V-FITC/PI staining based flow cytometry (reference value: 2.24 %); assay type: functional
BXPC-3 [8] = experiment: Induction of apoptosis in human BXPC-3 cells assessed as necrotic cells at 2.5 uM incubated for 48 hrs by Annexin V-FITC/PI staining based flow cytometry (reference value: 0.71 %); assay type: functional
BXPC-3 [9] = experiment: Induction of cell cycle arrest in human BXPC-3 cells assessed as accumulation at G2 phase at 10 uM incubated for 48 hrs by PI/RNase staining based flow cytometry (reference value: 8.15 %); assay type: functional
BXPC-3 [10] = experiment: Induction of apoptosis in human BXPC-3 cells assessed as viable cells at 2.5 uM incubated for 48 hrs by Annexin V-FITC/PI staining based flow cytometry (reference value: 91.5 %); assay type: functional; settings: read-out: Activity
[11] = Toxicity in BALB/c nude mouse xenografted with human BxPC-3 cells assessed as inflammatory infiltration in lung at 5 to 15 mg/kg, ip qd for 21 days by H and E staining based analysis; settings: in vivo, 504 h
[12] = Toxicity in BALB/c nude mouse xenografted with human BxPC-3 cells assessed as cellular edema in kidneys at 5 to 15 mg/kg, ip qd for 21 days by H and E staining based analysis; settings: in vivo, 504 h
PANC-1 [13] = experiment: Induction of cell cycle arrest in human PANC-1 cells assessed as accumulation at G1 phase at 10 uM incubated for 48 hrs by PI/RNase staining based flow cytometry (reference value: 82.0 %); assay type: functional
[14] = Toxicity in BALB/c nude mouse xenografted with human BxPC-3 cells assessed as cellular edema in heart at 5 to 15 mg/kg, ip qd for 21 days by H and E staining based analysis; settings: in vivo, 504 h
[15] = Toxicity in BALB/c nude mouse xenografted with human BxPC-3 cells assessed as necrosis in kidneys at 5 to 15 mg/kg, ip qd for 21 days by H and E staining based analysis; settings: in vivo, 504 h
PANC-1 [16] = experiment: Induction of apoptosis in human PANC-1 cells assessed as late apoptotic cells at 2.5 uM incubated for 48 hrs by Annexin V-FITC/PI staining based flow cytometry (reference value: 2.74 %); assay type: functional
PANC-1 [17] = experiment: Induction of apoptosis in human PANC-1 cells assessed as viable cells at 8 uM incubated for 48 hrs by Annexin V-FITC/PI staining based flow cytometry (reference value: 93.2 %); assay type: functional; settings: read-out: Activity
BXPC-3 [18] = experiment: Induction of cell cycle arrest in human BXPC-3 cells assessed as accumulation at G1 phase at 5 uM incubated for 48 hrs by PI/RNase staining based flow cytometry (reference value: 84.2 %); assay type: functional
[19] = Toxicity in BALB/c nude mouse xenografted with human BxPC-3 cells assessed as body weight loss at 5 to 15 mg/kg, ip qd for 21 days; settings: in vivo, 504 h
PANC-1 [20] = experiment: Induction of cell cycle arrest in human PANC-1 cells assessed as accumulation at G2 phase at 5 uM incubated for 48 hrs by PI/RNase staining based flow cytometry (reference value: 5.83 %); assay type: functional
[21] = Inhibition of Hh signaling pathway in mouse NIH3T3 cells incubated for 48 hrs by Gli luciferase reporter assay; assay type: cell-based; settings: NIH3T3, 48 h
Procedure, shortened: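 Reporter cells were seeded in 96-well plates, incubated overnight, then treated for 48 h. Lysate luciferase activity was measured with a dual-luciferase system, and firefly signal was normalised to Renilla.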

BXPC-3 [22] = experiment: Induction of apoptosis in human BXPC-3 cells assessed as viable cells at 5 uM incubated for 48 hrs by Annexin V-FITC/PI staining based flow cytometry (reference value: 91.5 %); assay type: functional; settings: read-out: Activity
[23] = Toxicity in BALB/c nude mouse xenografted with human BxPC-3 cells assessed as tissue fibrosis in kidneys at 5 to 15 mg/kg, ip qd for 21 days by H and E staining based analysis; settings: in vivo, 504 h
BXPC-3 [24] = experiment: Induction of apoptosis in human BXPC-3 cells assessed as necrotic cells at 5 uM incubated for 48 hrs by Annexin V-FITC/PI staining based flow cytometry (reference value: 0.71 %); assay type: functional
Mus musculus = experiment: In vivo inhibition of Gli1 in human BxPC-3 cells xenografted in BALB/c nude mouse at 5 to 15 mg/kg, ip qd for 21 days by IHC analysis; settings: dose 5-15 mg/kg, time 21.0 day
BXPC-3 [25] = experiment: Induction of cell cycle arrest in human BXPC-3 cells assessed as accumulation at S phase at 2.5 uM incubated for 48 hrs by PI/RNase staining based flow cytometry (reference value: 8.18 %); assay type: functional
BXPC-3 [26] = experiment: Inhibition of cell migration in human BXPC-3 cells incubated for 24 hrs by wound healing assay; assay type: functional, cell-based; settings: dose 2.5-10 µM
Procedure, shortened: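 Monolayers at 80-90% confluence were scratched with a cross and washed three times with PBS. Eight fields were imaged at 0 h. Cells were then incubated with compound in medium containing 2% FBS, and the same fields were re-imaged at 24 h (100×). Closure % = (area 0 h − area 24 h)/area 0 h × 100; n = 3.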

BXPC-3 [27] = experiment: Induction of apoptosis in human BXPC-3 cells assessed as late apoptotic cells at 8 uM incubated for 48 hrs by Annexin V-FITC/PI staining based flow cytometry (reference value: 6.72 %); assay type: functional

With `CN(C)Cc1ccc(NC(=O)c2ccc(Nc3nccc(-c4cccnc4)n3)cc2)cc1` the Activity [1] was “Non-toxic”, the IC50 (PANC-1 [2]) was 4.2 µM and the viability at 10 µM (PANC-1 [3]) was 71%. The Activity (PANC-1 [4]) was 4.09%, the Activity (PANC-1 [5]) was 84.2% and the Activity (BXPC-3 [6]) was 92.9%. For the same compound, the Activity (PANC-1 [7]) was 2.56%, the Activity (BXPC-3 [8]) was 1.37% and the Activity (BXPC-3 [9]) was 2.98%. The viability at 2.5 µM (BXPC-3 [10]) was 88.5%, the Activity [11] was “Non-toxic” and the Activity [12] was “Non-toxic”. The Activity (PANC-1 [13]) was 72.7%, the Activity [14] was “Non-toxic” and the Activity [15] was “Non-toxic”. For the same compound, the Activity (PANC-1 [16]) was 5.12%, the viability at 8 µM (PANC-1 [17]) was 85.9% and the Activity (BXPC-3 [18]) was 83.9%. The Activity [19] was “Non-toxic”, the Activity (PANC-1 [20]) was 8.15% and the IC50 [21] was 0.0027 µM. The viability at 5 µM (BXPC-3 [22]) was 85.5%, the Activity [23] was “Non-toxic” and the Activity (BXPC-3 [24]) was 1.02%. The inhibition (Mus musculus) was “Active”, the Activity (BXPC-3 [25]) was 11.1% and the inhibition (BXPC-3 [26]) was “Dose-dependent-effect”. It also gave an Activity (BXPC-3 [27]) of 12.3%.
